Consider 24 molecules from ChEMBL document CHEMBL4368943 (J Med Chem, 2019).

A short description of test [1]: Binding affinity to His-TEV-tagged VHL (54 to 213 residues) (unknown origin)/Elongin B (1 to 118 residues)/Elongin C (1 to 96 residues) expressed in Escherichia coli BL21(DE3) by FP assay. The arrangement: species or system Homo sapiens. The procedure, abridged: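 Competitive FP. Tracer is a fluorescent VHL ligand (Kd 2.3 nM). VHL–ElonginB/C complex and tracer each at 5 nM final, preincubated. Compound in DMSO (5 µL into 95 µL) for 60 min at room temperature with shaking. Ex 485/em 530 nm. IC50 by nonlinear regression; Ki from probe KD and protein/probe concentrations. Duplicate, three independent experiments.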

The target in test [2] is T1, von Hippel-Lindau disease tumor suppressor/Estrogen receptor/Cullin-2 (Homo sapiens, UniProt P03372+P40337+Q13617). Nature of the test: Protac activity against VHL/cullin2/ERalpha in human MCF7 cells assessed as ERalpha degradation by measuring ER protein/GADPH ratio at 1 nM after 4 hrs by Western blot analysis relative to control. Type of test: cell-based. The essentials:
(§1)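 MCF-7 cells (DMEM, 10% FBS, passages 3−8) exposed 4 h. Lysed in RIPA with protease inhibitors; equal protein on 10% SDS-PAGE, PVDF, anti-ERα blot. Membranes stripped and reprobed for GAPDH. ERα/GAPDH ratio normalized to DMSO = 100; DC50 from densitometry of the dose series.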
A general note: A western blot detects proteins with antibodies after separation by electrophoresis.

For test [3], the target named is T1, von Hippel-Lindau disease tumor suppressor/Estrogen receptor/Cullin-2. Nature of the test: Protac activity against VHL/cullin2/ERalpha in human MCF7 cells assessed as ERalpha degradation by measuring ER protein/GADPH ratio at 10 nM after 4 hrs by Western blot analysis relative to control. Type of test: cell-based. The essentials: as §1
Test [4] has the same target. Nature of the test: Protac activity against VHL/cullin2/ERalpha in human MCF7 cells assessed as ERalpha degradation by measuring ER protein/GADPH ratio at 100 nM after 4 hrs by Western blot analysis relative to control. Type of test: cell-based. The essentials:
as §1

Test [5] deals with MCF7. Nature of the test: Inhibition of cell growth in human MCF7 cells after 4 days by wst-8-based colorimetric analysis. To be noted: MCF7, 96 h. The class given is functional. The essentials: (§2)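 Cells seeded at 1500/well overnight, then exposed to graded compound doses for 4 days. Growth read by colorimetric WST-8 assay. GI50 from fitted curves. MCF-7 cells were kept in DMEM, 10% FBS, passages 3−8; human mammary epithelial cells were run the same way.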

In test [6] the test system is MCF7. As to the kind of experiment: Inhibition of cell growth in human MCF7 cells after 4 days by wst-8-based colorimetric analysis relative to control. Type of test: functional. The procedure, abridged: as §2
Test [7] deals with MCF7. As to the kind of experiment: Antiproliferative activity against human MCF7 cells at 10 to 300 nM after 5 days by crystal violet staining based assay. Type of test: functional, cell-based. The procedure, abridged: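 MCF-7 cells in DMEM with 10% FBS and penicillin/streptomycin, passages 3−8, exposed to compounds at 10, 100 and 300 nM for 5 days, then fixed and stained with crystal violet.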

Test [8] addresses T2, Protein cereblon/Estrogen receptor/Cullin-4A (Homo sapiens) (UniProt P03372+Q96SW2+Q13619). As to the kind of experiment: Protac activity against cereblon/cullin 4A/ERalpha in human MCF7 cells assessed as ERalpha degradation by measuring ER protein/GADPH ratio at 1 nM after 4 hrs by Western blot analysis relative to control. The class given is cell-based. The essentials: as §1

Test [9] deals with T2, Protein cereblon/Estrogen receptor/Cullin-4A (Homo sapiens). Nature of the test: Protac activity against cereblon/cullin 4A/ERalpha in human MCF7 cells assessed as ERalpha degradation by measuring ER protein/GADPH ratio at 10 nM after 4 hrs by Western blot analysis relative to control. Type of test: cell-based. The essentials:
as §1

Test [10] has the same target. As to the kind of experiment: Protac activity against cereblon/cullin 4A/ERalpha in human MCF7 cells assessed as ERalpha degradation by measuring ER protein/GADPH ratio at 100 nM after 4 hrs by Western blot analysis relative to control. Type of test: cell-based. The procedure, abridged:
as §1

Test [11] shares this target. Nature of the test: Protac activity against cereblon/cullin 4A/ERalpha in human MCF7 cells assessed as ERalpha degradation by measuring ER protein/GADPH ratio at 1000 nM after 4 hrs by Western blot analysis relative to control. The class given is cell-based. The procedure, abridged:
as §1

The target of test [12] is T1, von Hippel-Lindau disease tumor suppressor/Estrogen receptor/Cullin-2. As to the kind of experiment: Protac activity against VHL/cullin2/ERalpha in human MCF7 cells assessed as ERalpha degradation by measuring ER protein/GADPH ratio at 1000 nM after 4 hrs by Western blot analysis relative to control. Type of test: cell-based. The procedure, abridged:
as §1

For test [13] the target is unchanged. As to the kind of experiment: Protac activity against VHL/cullin2/ERalpha in human MCF7 cells assessed as ERalpha degradation by measuring reduction in ER protein level pre-treated with raloxifene for 2 hrs followed by compound exposure at 30 nM for 4 hrs by Western blot analysis. Type of test: cell-based.

Calls of active or inactive are those of the source. No cut-off for these calls is given here.

T1 sequence (P03372 whole entry, looked up): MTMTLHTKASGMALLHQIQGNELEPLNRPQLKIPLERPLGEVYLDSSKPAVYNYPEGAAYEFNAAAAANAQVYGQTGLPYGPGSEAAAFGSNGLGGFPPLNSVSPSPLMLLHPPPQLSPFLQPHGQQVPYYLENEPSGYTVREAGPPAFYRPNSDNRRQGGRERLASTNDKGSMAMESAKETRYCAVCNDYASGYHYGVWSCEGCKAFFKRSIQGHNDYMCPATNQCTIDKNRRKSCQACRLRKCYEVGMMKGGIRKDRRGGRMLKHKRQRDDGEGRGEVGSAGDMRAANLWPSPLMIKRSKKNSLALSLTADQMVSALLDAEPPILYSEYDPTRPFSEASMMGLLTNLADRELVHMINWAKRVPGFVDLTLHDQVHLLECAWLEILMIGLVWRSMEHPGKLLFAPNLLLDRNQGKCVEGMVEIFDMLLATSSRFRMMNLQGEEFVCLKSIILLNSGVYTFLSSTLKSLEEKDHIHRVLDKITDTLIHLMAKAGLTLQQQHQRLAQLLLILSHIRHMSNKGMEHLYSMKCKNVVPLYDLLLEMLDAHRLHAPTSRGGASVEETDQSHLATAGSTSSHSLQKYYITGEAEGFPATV
T1 sequence (P40337 whole entry, looked up): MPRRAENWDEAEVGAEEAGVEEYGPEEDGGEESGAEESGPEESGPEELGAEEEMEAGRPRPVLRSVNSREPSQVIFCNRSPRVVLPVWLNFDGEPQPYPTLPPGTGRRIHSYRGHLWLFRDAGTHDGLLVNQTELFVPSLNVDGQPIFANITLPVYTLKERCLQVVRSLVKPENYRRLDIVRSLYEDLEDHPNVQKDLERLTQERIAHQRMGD
T1 sequence (Q13617 whole entry, looked up): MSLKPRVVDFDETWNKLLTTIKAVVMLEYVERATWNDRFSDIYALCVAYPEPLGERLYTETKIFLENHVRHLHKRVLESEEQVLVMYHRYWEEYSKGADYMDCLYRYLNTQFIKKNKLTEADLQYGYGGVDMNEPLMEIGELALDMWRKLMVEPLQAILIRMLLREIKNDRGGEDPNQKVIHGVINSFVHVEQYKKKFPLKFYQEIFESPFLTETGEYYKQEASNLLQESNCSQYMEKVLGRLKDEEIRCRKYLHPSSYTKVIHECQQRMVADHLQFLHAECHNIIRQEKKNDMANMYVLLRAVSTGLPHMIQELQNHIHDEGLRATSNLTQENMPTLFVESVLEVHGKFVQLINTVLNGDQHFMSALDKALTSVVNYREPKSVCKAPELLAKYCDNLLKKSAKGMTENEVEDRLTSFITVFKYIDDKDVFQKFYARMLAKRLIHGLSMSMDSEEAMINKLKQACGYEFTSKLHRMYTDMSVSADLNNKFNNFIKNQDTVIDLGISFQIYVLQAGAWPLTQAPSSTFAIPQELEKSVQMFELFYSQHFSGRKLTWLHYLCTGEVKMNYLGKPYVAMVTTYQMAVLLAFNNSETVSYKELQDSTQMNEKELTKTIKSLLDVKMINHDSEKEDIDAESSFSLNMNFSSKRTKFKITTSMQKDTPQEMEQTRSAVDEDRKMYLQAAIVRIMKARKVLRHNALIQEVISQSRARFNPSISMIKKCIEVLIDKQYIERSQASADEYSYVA
T2 sequence (P03372 whole entry, looked up): as the sequence (P03372 whole entry, looked up) above
T2 sequence (Q13619 whole entry, looked up): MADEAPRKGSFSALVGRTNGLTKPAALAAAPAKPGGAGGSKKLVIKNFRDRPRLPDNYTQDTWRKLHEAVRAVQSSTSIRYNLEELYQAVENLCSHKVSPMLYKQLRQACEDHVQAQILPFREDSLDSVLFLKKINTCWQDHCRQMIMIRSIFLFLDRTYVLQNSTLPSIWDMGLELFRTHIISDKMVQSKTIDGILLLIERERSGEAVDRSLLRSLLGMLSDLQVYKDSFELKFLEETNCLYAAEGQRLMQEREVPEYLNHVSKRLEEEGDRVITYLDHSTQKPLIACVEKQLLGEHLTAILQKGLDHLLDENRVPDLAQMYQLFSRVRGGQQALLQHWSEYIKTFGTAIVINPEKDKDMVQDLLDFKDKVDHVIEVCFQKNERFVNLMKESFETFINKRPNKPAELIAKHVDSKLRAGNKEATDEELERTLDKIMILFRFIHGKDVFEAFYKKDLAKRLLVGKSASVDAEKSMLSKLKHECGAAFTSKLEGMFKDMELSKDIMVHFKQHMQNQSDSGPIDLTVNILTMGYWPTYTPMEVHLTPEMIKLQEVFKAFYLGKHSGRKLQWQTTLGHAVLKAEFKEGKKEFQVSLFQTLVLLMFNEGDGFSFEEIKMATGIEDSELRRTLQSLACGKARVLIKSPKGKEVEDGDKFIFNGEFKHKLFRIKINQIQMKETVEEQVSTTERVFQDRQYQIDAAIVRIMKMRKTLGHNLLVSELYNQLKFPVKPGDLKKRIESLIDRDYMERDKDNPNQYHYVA
T2 sequence (Q96SW2 whole entry, looked up): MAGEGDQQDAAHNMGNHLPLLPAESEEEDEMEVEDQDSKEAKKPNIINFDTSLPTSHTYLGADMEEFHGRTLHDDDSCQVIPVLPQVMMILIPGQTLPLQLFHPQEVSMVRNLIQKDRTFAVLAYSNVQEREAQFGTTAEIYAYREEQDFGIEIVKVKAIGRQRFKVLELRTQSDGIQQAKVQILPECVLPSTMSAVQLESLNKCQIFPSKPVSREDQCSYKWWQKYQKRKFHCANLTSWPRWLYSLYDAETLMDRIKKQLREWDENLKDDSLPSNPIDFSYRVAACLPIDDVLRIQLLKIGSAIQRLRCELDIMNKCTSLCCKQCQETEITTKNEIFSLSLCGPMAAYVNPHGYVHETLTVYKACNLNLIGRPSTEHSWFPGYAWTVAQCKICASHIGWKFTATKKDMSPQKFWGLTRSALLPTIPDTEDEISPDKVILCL

A word on the IC50: it is the concentration that gives 50% inhibition. Low values mean higher potency, high ones lower potency. In turn, `CC(=O)N[C@H](C(=O)N1C[C@H](O)C[C@H]1C(=O)N[C@@H](C)c1ccc(-c2scnc2C)cc1)C(C)(C)C` gave an IC50 in [1] of 196 nM.

As a reminder, the GI50 is the concentration that inhibits growth by half. A lower GI50 goes with greater sensitivity of the cells. On to `CCNCCc1ccc(CN(CC)c2cc(OC)ccc2[C@@H]2CCc3cc(O)ccc3C2)cc1` [ELACESTRANT], for which the Ratio came to 89 in test [2], 171 in [3] and 159 in [4]. This molecule came in with a GI50 in the test on MCF7 [5] of 0.028 nM. The Imax with MCF7 [6] is listed as 25.7%.

As to `CC(=O)N[C@H](C(=O)N1C[C@H](O)C[C@H]1C(=O)N[C@@H](C)c1ccc(C2CC2)cc1)C(C)(C)C`, the IC50 in [1] was found to be 6110 nM.

As to `C#Cc1ccc([C@H](C)NC(=O)[C@@H]2C[C@@H](O)CN2C(=O)[C@@H](NC(C)=O)C(C)(C)C)cc1`, the IC50 in test [1] was found to be 879 nM.

As for `O=C(c1ccc(OCCN2CCCCC2)cc1)c1c(-c2ccc(O)cc2)sc2cc(O)ccc12` [RALOXIFENE], the GI50 in the test with MCF7 [5] amounted to 0.079 nM. Moreover, in the test with MCF7 [6], the Imax was 34%. Besides, the outcome in the test on MCF7 [7] was Active.

For `CC(=O)N[C@H](C(=O)N1C[C@H](O)C[C@H]1C(=O)N[C@@H](C)c1ccc(Cl)cc1)C(C)(C)C`, the IC50 in test [1] turned out to be 7870 nM.

In the case of `CCN(CCOCCOCCOCC#Cc1cccc2c1CN(C1CCC(=O)NC1=O)C2=O)CCOc1ccc(C(=O)c2c(-c3ccc(O)cc3)sc3cc(O)ccc23)cc1` (centres undefined), the Ratio in [8] worked out at 124; in test [9], 149; in test [10] it was 146; in test [11], 165.

Consider `CCN(CCCCCCCC(=O)N[C@H](C(=O)N1C[C@H](O)C[C@H]1C(=O)N[C@@H](C)c1ccc(-c2scnc2C)cc1)C(C)(C)C)CCOc1ccc(C(=O)c2c(-c3ccc(O)cc3)sc3cc(O)ccc23)cc1`, for which the Ratio in test [2] worked out at 21; in test [3], 0.4; in test [4], 0.3; in test [12], 64.

As for `CC(C)C[C@H](NC(=O)[C@H](CCc1ccccc1)NC(=O)CN1CCOCC1)C(=O)N[C@@H](Cc1ccccc1)C(=O)N[C@@H](CC(C)C)C(=O)[C@@]1(C)CO1`, the outcome in test [13] was inactive.

Molecule `CC(=O)N[C@H](C(=O)N1C[C@H](O)C[C@H]1C(=O)N[C@@H](C)c1ccc(C(C)(C)C)cc1)C(C)(C)C` gave an IC50 in test [1] of 58900 nM.

As for `CCN(CCCCCCCCC(=O)N[C@H](C(=O)N1C[C@H](O)C[C@H]1C(=O)N[C@@H](C)c1ccc(-c2scnc2C)cc1)C(C)(C)C)CCOc1ccc(C(=O)c2c(-c3ccc(O)cc3)sc3cc(O)ccc23)cc1`, the Ratio is 23 in test [2], 7 in test [3] and 3 in test [4].

For the molecule `Cc1ncsc1-c1ccc([C@H](C)NC(=O)[C@@H]2C[C@@H](O)CN2C(=O)[C@@H](NC(=O)CCCCCCCN(C)CCOc2ccc(C(=O)c3c(-c4ccc(O)cc4)sc4cc(O)ccc34)cc2)C(C)(C)C)cc1`, the Ratio in test [2] turned out to be 27; in [3], 153; in test [4], 46.

As for `CCN(CCOCCOCC(=O)N[C@H](C(=O)N1C[C@H](O)C[C@H]1C(=O)N[C@@H](C)c1ccc(-c2scnc2C)cc1)C(C)(C)C)CCOc1ccc(C(=O)c2c(-c3ccc(O)cc3)sc3cc(O)ccc23)cc1`, the Ratio was found to be 94 in test [2], 0.4 in [3] and 0.4 in [4].

Take `Cc1ncsc1-c1ccc([C@H](C)NC(=O)[C@@H]2C[C@@H](O)CN2C(=O)[C@@H](NC(=O)CCCCCCCN(CCOc2ccc(C(=O)c3c(-c4ccc(O)cc4)sc4cc(O)ccc34)cc2)C2CCCC2)C(C)(C)C)cc1`: the Ratio stood at 75 in test [2], 0.3 in test [3] and 0.1 in test [4].

On to `CCN(CCOc1ccc(C(=O)c2c(-c3ccc(O)cc3)sc3cc(O)ccc23)cc1)CCN1CCN(CCCC(=O)N[C@H](C(=O)N2C[C@H](O)C[C@H]2C(=O)N[C@@H](C)c2ccc(-c3scnc3C)cc2)C(C)(C)C)CC1`, for which the Ratio came to 208 in [2], 50 in test [3] and 24 in test [4].

Consider `CCN(CCOCCOCCC(=O)N[C@H](C(=O)N1C[C@H](O)C[C@H]1C(=O)N[C@@H](C)c1ccc(-c2scnc2C)cc1)C(C)(C)C)CCOc1ccc(C(=O)c2c(-c3ccc(O)cc3)sc3cc(O)ccc23)cc1`, for which the results for the Ratio in test [2], in [3] and in test [4] were 183, 2.4 and 1.7, respectively.

Consider `CCN(CCCCCCCC(=O)N[C@H](C(=O)N1C[C@H](O)C[C@H]1C(=O)N[C@@H](C)c1ccc(C2CC2)cc1)C(C)(C)C)CCOc1ccc(C(=O)c2c(-c3ccc(O)cc3)sc3cc(O)ccc23)cc1`, for which the Ratio in test [2] stood at 130; in test [3], 75; in test [4], 70.

Consider `Cc1ncsc1-c1ccc([C@H](C)NC(=O)[C@@H]2C[C@@H](O)CN2C(=O)[C@@H](NC(=O)CCCCCCCN(CCOc2ccc(C(=O)c3c(-c4ccc(O)cc4)sc4cc(O)ccc34)cc2)C2CCCCC2)C(C)(C)C)cc1`, for which the Ratio in test [2] came out at 68; in test [3] it was 0.6; in test [4], 0.1.

With `C[C@]12CC[C@@H]3c4ccc(O)cc4C[C@@H](CCCCCCCCC[S+]([O-])CCCC(F)(F)C(F)(F)F)[C@H]3[C@@H]1CC[C@@H]2O` (some centres undefined) [FULVESTRANT], in the test with MCF7 [5], the GI50 was found to be 0.17 nM. The molecule further displayed an Imax with MCF7 [6] of 43.8%. For the same molecule, the result in the test with MCF7 [7] was Active.

With `CC(=O)N[C@H](C(=O)N1C[C@H](O)C[C@H]1C(=O)N[C@@H](C)c1ccc(C(C)C)cc1)C(C)(C)C`, the IC50 in [1] stood at 41000 nM.

With `CCN(CCCCCCC#Cc1cccc2c1CN(C1CCC(=O)NC1=O)C2=O)CCOc1ccc(C(=O)c2c(-c3ccc(O)cc3)sc3cc(O)ccc23)cc1` (centres undefined), the Ratio in [8] came out at 143; in test [9], 135; in [10], 160; in test [11], 174.

With `CCN(CCCCCC(=O)N[C@H](C(=O)N1C[C@H](O)C[C@H]1C(=O)N[C@@H](C)c1ccc(-c2scnc2C)cc1)C(C)(C)C)CCOc1ccc(C(=O)c2c(-c3ccc(O)cc3)sc3cc(O)ccc23)cc1`, the values for the Ratio in test [2], in [3] and in test [4] were 26, 66 and 12, respectively.

Consider `CCN(CCOCCOCCOCCC(=O)N[C@H](C(=O)N1C[C@H](O)C[C@H]1C(=O)N[C@@H](C)c1ccc(-c2scnc2C)cc1)C(C)(C)C)CCOc1ccc(C(=O)c2c(-c3ccc(O)cc3)sc3cc(O)ccc23)cc1`, for which the Ratio is 101 in test [2], 0.6 in test [3], 0.4 in test [4] and 67 in test [12].

In the case of `CCN(CCCCCCCC(=O)N[C@H](C(=O)N1C[C@H](O)C[C@H]1C(=O)N[C@@H](C)c1ccc(C(C)(C)C)cc1)C(C)(C)C)CCOc1ccc(C(=O)c2c(-c3ccc(O)cc3)sc3cc(O)ccc23)cc1`, the results for the Ratio in [2], in test [3] and in test [4] were 136, 112 and 80, respectively.
